Assay results taken from ChEMBL document CHEMBL5321243, “The Cytotoxic Cardiac Glycoside (-)-Cryptanoside A from the Stems of Cryptolepis dubia and Its Molecular Targets” (J Nat Prod, 2023).
Active and inactive are the calls of the source. The rule behind the calls is not given here.

How the values were obtained:
OVCAR-3 = assay: Cytotoxicity against human OVCAR-3 cells incubated for 72 hrs by Cell titer blue assay; type: functional, cell-based; settings: OVCAR-3, 72 h
Outline: (§1)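 Cells grown in RPMI 1640 with 10% FBS, penicillin and streptomycin at 37 °C, 5% CO₂; 5,000 log-phase cells per well seeded, left overnight, then exposed 72 h to serial dilutions from DMSO (DMSO vehicle; paclitaxel positive control). Viability read by CellTiter-Blue absorbance; IC50 relative to vehicle by nonlinear regression; triplicate, three independent experiments.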

OVCAR-5 = assay: Cytotoxicity against human OVCAR-5 cells incubated for 72 hrs by Cell titer blue assay; type: functional, cell-based; settings: OVCAR-5, 72 h; outline: as §1
HT-29 = assay: Cytotoxicity against human HT-29 cells incubated for 72 hrs by Cell titer blue assay; type: functional, cell-based; settings: HT-29, 72 h; outline: as §1
MDA-MB-231 [1] = assay: Upregulation of Akt expression in human MDA-MB-231 cells at 1 to 10 uM incubated for 72 hrs by Western blot analysis; type: functional, cell-based; settings: dose 1-10 µM
Outline: (§2)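 MDA-MB-231 cells in DMEM with 10% FBS, penicillin and streptomycin; 5,000 cells per well seeded, left overnight, then exposed to 1.0, 5.0 or 10.0 µM (from DMSO) for 72 h at 37 °C. Surviving cells lysed in RIPA with 1 mM EDTA and protease inhibitors; equal protein (BCA) immunoblotted, signals normalized to β-actin; three independent experiments, t test versus control.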

MDA-MB-231 [2] = assay: Effect on PI3K expression in human MDA-MB-231 cells at 1 to 10 uM incubated for 72 hrs by Western blot analysis; type: functional, cell-based; settings: dose 1-10 µM; outline: as §2
MDA-MB-231 [3] = assay: Cytotoxicity against human MDA-MB-231 cells incubated for 72 hrs by Cell titer blue assay; type: functional, cell-based; settings: MDA-MB-231, 72 h; outline: as §1
[4] = biological target: Sodium/potassium-transporting ATPase (Sus scrofa); assay: Inhibition of NA+/K+ ATPase (porcine cerebral cortex) activity incubated for 15 mins in presence of ATP by ADP-Glo assay
MDA-MB-231 [5] = assay: Downregulation of NF-kappaB p50 expression in human MDA-MB-231 cells at 0.5 uM incubated for 5 hrs by Western blot analysis; type: functional, cell-based
Outline: (§3)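 MDA-MB-231 cells in DMEM with 10% FBS and antibiotics, seeded overnight, then exposed to 0.5 µM or 0.48 µM (from DMSO) for 5 h at 37 °C. Cells washed in cold PBS, lysed in RIPA with EDTA and protease inhibitors; equal protein immunoblotted for p-Akt or NF-κB p50, normalized to β-actin; n = 3, t test versus control.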

MDA-MB-231 [6] = assay: Upregulation of NF kappaB p65 expression in human MDA-MB-231 cells at 1 to 10 uM incubated for 72 hrs by Western blot analysis; type: functional, cell-based; settings: dose 1-10 µM; outline: as §2
MDA-MB-231 [7] = assay: Effect on NF-kappaB p52 expression in human MDA-MB-231 cells at 1 to 10 uM incubated for 72 hrs by Western blot analysis; type: functional, cell-based; settings: dose 1-10 µM; outline: as §2
MDA-MB-231 [8] = assay: Downregulation of NF kappaB p52 expression in human MDA-MB-231 cells at 5 to 10 uM incubated for 72 hrs by Western blot analysis; type: functional, cell-based; settings: dose 5-10 µM; outline: as §2
[9] = Cytotoxicity against human FT194 cells incubated for 72 hrs by Cell titer blue assay; type: functional, cell-based; settings: FT194, 72 h; outline: as §1
MDA-MB-231 [10] = assay: Upregulation of p-Akt expression in human MDA-MB-231 cells at 0.5 uM incubated for 5 hrs by Western blot analysis; type: functional, cell-based; outline: as §3
MDA-MB-435 = assay: Cytotoxicity against human MDA-MB-435 cells incubated for 72 hrs by Cell titer blue assay; type: functional, cell-based; settings: MDA-MB-435, 72 h; outline: as §1
MDA-MB-231 [11] = assay: Downregulation of NF kappaB p50 expression in human MDA-MB-231 cells at 1 to 10 uM incubated for 72 hrs by Western blot analysis; settings: dose 1-10 µM
MDA-MB-231 [12] = assay: Upregulation of p-Akt expression in human MDA-MB-231 cells at 0.48 uM incubated for 5 hrs by Western blot analysis; type: functional, cell-based; outline: as §3
MDA-MB-231 [13] = assay: Downregulation of NF-kappaB p50 expression in human MDA-MB-231 cells at 0.48 uM incubated for 5 hrs by Western blot analysis; type: functional, cell-based; outline: as §3

Structure (SMILES) | IC50 (OVCAR-3) [nM] | IC50 (OVCAR-5) [nM] | IC50 (HT-29) [nM] | Activity (MDA-MB-231 [1]) | Activity (MDA-MB-231 [2]) | IC50 (MDA-MB-231 [3]) [nM] | IC50 [4] [nM] | Activity (MDA-MB-231 [5]) | Activity (MDA-MB-231 [6]) | Activity (MDA-MB-231 [7]) | Activity (MDA-MB-231 [8]) | IC50 [9] [nM] | Activity (MDA-MB-231 [10]) | IC50 (MDA-MB-435) [nM] | Activity (MDA-MB-231 [11]) | Activity (MDA-MB-231 [12]) | Activity (MDA-MB-231 [13])
CC(=O)O[C@H]1C(=O)[C@@]2(C)[C@H]([C@H](OC(=O)c3ccccc3)[C@]3(O)C[C@H](OC(=O)[C@H](O)[C@@H](NC(=O)c4ccccc4)c4ccccc4)C(C)=C1C3(C)C)[C@]1(OC(C)=O)CO[C@@H]1C[C@@H]2O [PACLITAXEL] | 4.9 | 7300 | 3400 |  |  |  |  |  |  |  |  |  |  |  |  |  | 
CO[C@H]1C[C@H](O[C@H]2CC[C@]3(C)C4[C@H](O)C(=O)[C@]5(C)[C@@H](C6=CC(=O)OC6)CC[C@]5(O)[C@@]45O[C@H]5C[C@@H]3C2)O[C@@H](C)[C@@H]1O (stereo not given in full) | 140 | 440 | 220 | Active | inactive | 500 | 1200 | inactive | Active | inactive | Active | 1100 | Active | 200 | Active |  | 
C[C@H]1O[C@@H](O[C@H]2[C@@H](O)C[C@H](O[C@H]3[C@@H](O)C[C@H](O[C@H]4CC[C@@]5(C)[C@H](CC[C@@H]6[C@@H]5C[C@@H](O)[C@]5(C)[C@@H](C7=CC(=O)OC7)CC[C@]65O)C4)O[C@@H]3C)O[C@@H]2C)C[C@H](O)[C@@H]1O |  |  |  | Active | inactive |  |  |  | Active | inactive |  |  |  |  | Active | Active | inactive
